Source: ChEMBL document CHEMBL2203112, “Synthesis, evaluation of anti-HIV-1 and anti-HCV activity of novel 2',3'-dideoxy-2',2'-difluoro-4'-azanucleosides” (Bioorg Med Chem, 2012)
Active and inactive are the calls of the source. The rule behind the calls is not given here.

What was measured:
CCRF-CEM = experiment: Cytotoxicity against human CEM cells; assay type: cell-based
Outline: (§1)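 Cytotoxicity measured in lymphocytic CEM cells and in Vero (African green monkey kidney) cells; expressed as IC50 (μM).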

PBMC = experiment: Cytotoxicity against human PBMC; assay type: cell-based
Outline: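 Cytotoxicity measured in uninfected, phytohemagglutinin-stimulated human PBM cells; expressed as IC50 (μM).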

Vero = experiment: Cytotoxicity against african green monkey Vero cells; assay type: cell-based; conditions: Chlorocebus sabaeus; outline: as §1
[1] = test system: Human immunodeficiency virus 1; experiment: Antiviral activity against HIV1 LAI infected in human PBMC assessed as inhibition of viral replication; assay type: functional, organism-based; conditions: Human immunodeficiency virus 1, LAI
Hepatitis C virus = experiment: Antiviral activity against HCV assessed as inhibition of viral replication at 10 uM; assay type: functional, organism-based; conditions: Hepacivirus hominis
Outline: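 HCV replicon assay with a single test concentration of 10 μM; 2′-C-Me-cytidine served as positive control.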

Compound | IC50 (CCRF-CEM) [µM] | IC50 (PBMC) [µM] | IC50 (Vero) [µM] | EC50 [1] [µM] | EC90 [1] [µM] | inhibition (Hepatitis C virus)
CC(C)(C)OC(=O)N1C(n2cnc3ncnc(N)c32)C(F)(F)C[C@H]1CO (single isomer, unassigned; 32) [listing 1 of 2 here] | > 100 | > 100 | > 100 | > 100 | > 100 | 
CC(C)(C)OC(=O)N1C(n2cnc3ncnc(N)c32)C(F)(F)C[C@H]1CO (single isomer, unassigned; 33) [listing 1 of 2 here] | > 100 | > 100 | > 100 | > 100 | > 100 | 
CC(C)(C)OC(=O)N1C(n2cnc3ncnc(Cl)c32)C(F)(F)C[C@H]1CO (single isomer, unassigned; 28) [listing 1 of 2 here] | > 100 | > 100 | > 100 | > 100 | > 100 | 
CC(C)(C)OC(=O)N1C(n2cnc3ncnc(N)c32)C(F)(F)C[C@H]1CO (single isomer, unassigned; 32) [listing 2 of 2 here] |  |  |  |  |  | inactive
CC(C)(C)OC(=O)N1C(n2cnc3c(Cl)ncnc32)C(F)(F)C[C@H]1CO (single isomer, unassigned; 26) [listing 1 of 2 here] | 57.1 | > 100 | > 100 | > 100 | > 100 | 
CC(C)(C)OC(=O)N1[C@H](CO)CC(F)(F)[C@H]1n1cc(F)c(=O)[nH]c1=O | > 100 | 30.5 | > 100 | 36.9 | 75.6 | inactive
CC(C)(C)OC(=O)N1C(n2cnc3ncnc(N)c32)C(F)(F)C[C@H]1CO (single isomer, unassigned; 33) [listing 2 of 2 here] |  |  |  |  |  | inactive
CC(C)(C)OC(=O)N1C(n2cnc3c(N)ncnc32)C(F)(F)C[C@H]1CO (single isomer, unassigned; 30) [listing 1 of 2 here] |  |  |  |  |  | inactive
CC(C)(C)OC(=O)N1C(n2cnc3c(N)ncnc32)C(F)(F)C[C@H]1CO (single isomer, unassigned; 30) [listing 2 of 2 here] | > 100 | > 100 | > 100 | > 100 | > 100 | 
CC(C)(C)OC(=O)N1C(n2cnc3c(N)ncnc32)C(F)(F)C[C@H]1CO (single isomer, unassigned; 31) [listing 1 of 2 here] |  |  |  |  |  | inactive
CC(C)(C)OC(=O)N1[C@H](CO)CC(F)(F)[C@@H]1n1ccc(=O)[nH]c1=O | > 100 | 81.4 | 44.4 | > 100 | > 100 | inactive
CC(C)(C)OC(=O)N1[C@H](CO)CC(F)(F)[C@H]1n1ccc(=O)[nH]c1=O | > 100 | > 100 | > 100 | > 100 | > 100 | inactive
CC(C)(C)OC(=O)N1C(n2cnc3ncnc(Cl)c32)C(F)(F)C[C@H]1CO (single isomer, unassigned; 29) [listing 1 of 2 here] |  |  |  |  |  | inactive
CC(C)(C)OC(=O)N1C(n2cnc3c(Cl)ncnc32)C(F)(F)C[C@H]1CO (single isomer, unassigned; 27) [listing 1 of 2 here] | 38.1 | 58.1 | > 100 | 64.5 | > 100 | 
CC(C)(C)OC(=O)N1[C@H](CO)CC(F)(F)[C@@H]1n1cc(F)c(=O)[nH]c1=O | > 100 | 28.2 | > 100 | 44.5 | 90.8 | inactive
CC(C)(C)OC(=O)N1C(n2cnc3ncnc(Cl)c32)C(F)(F)C[C@H]1CO (single isomer, unassigned; 28) [listing 2 of 2 here] |  |  |  |  |  | inactive
CC(C)(C)OC(=O)N1C(n2cnc3ncnc(Cl)c32)C(F)(F)C[C@H]1CO (single isomer, unassigned; 29) [listing 2 of 2 here] | 55.4 | 59.5 | > 100 | 92.3 | > 100 | 
CC(C)(C)OC(=O)N1C(n2cnc3c(Cl)ncnc32)C(F)(F)C[C@H]1CO (single isomer, unassigned; 26) [listing 2 of 2 here] |  |  |  |  |  | inactive
CC(C)(C)OC(=O)N1C(n2cnc3c(Cl)ncnc32)C(F)(F)C[C@H]1CO (single isomer, unassigned; 27) [listing 2 of 2 here] |  |  |  |  |  | inactive
CC(C)(C)OC(=O)N1C(n2cnc3c(N)ncnc32)C(F)(F)C[C@H]1CO (single isomer, unassigned; 31) [listing 2 of 2 here] | > 100 | > 100 | > 100 | > 100 | > 100 | 
Cc1cn([C@H]2C[C@H](N=[N+]=[N-])[C@@H](CO)O2)c(=O)[nH]c1=O [ZIDOVUDINE] |  | > 100 |  |  | 0.0027 | inactive
